The subject of data set [1] is HMEC. Kind of data set: Cytotoxicity against HMEC cells assessed as cell viability after 3 to 4 days. The conditions noted are these: Homo sapiens.
For data set [2], the system named is HMEC. Kind of data set: Induction of apoptosis in HMEC cells assessed as caspase 3/7 activation after 3 to 24 hrs. The conditions noted are these: Homo sapiens.
A further data set has as its system BT-549. Kind of data set: Induction of apoptosis in human BT549 cells assessed as caspase 3/7 activation after 3 to 24 hrs.
In data set [3] the target is E3 ubiquitin-protein ligase XIAP (Homo sapiens, UniProt P98170). In words: Binding affinity to XIAP-BIR3 domain by fluorescence polarization competitive assay.
Sequence of E3 ubiquitin-protein ligase XIAP (P98170 whole entry, the tested form may be a part): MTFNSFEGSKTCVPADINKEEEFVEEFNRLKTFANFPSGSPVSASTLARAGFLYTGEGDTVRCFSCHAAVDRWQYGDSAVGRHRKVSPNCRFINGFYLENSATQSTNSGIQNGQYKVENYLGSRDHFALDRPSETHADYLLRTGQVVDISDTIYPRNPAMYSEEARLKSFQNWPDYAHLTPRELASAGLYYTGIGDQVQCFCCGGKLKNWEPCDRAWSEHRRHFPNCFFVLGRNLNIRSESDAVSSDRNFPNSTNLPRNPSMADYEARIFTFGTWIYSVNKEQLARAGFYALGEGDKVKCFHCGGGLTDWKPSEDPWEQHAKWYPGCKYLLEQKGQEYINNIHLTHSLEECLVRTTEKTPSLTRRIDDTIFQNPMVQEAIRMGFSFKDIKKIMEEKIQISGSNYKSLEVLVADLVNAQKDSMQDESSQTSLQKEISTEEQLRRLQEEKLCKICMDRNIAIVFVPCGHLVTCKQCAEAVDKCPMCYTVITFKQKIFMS
Data set [4] relates to MDA-MB-231. In words: Induction of apoptosis in human MDA-MB-231 cells assessed as caspase 3/7 activation after 3 to 24 hrs.
Data set [5] relates to MDA-MB-231. Kind of data set: Cytotoxicity against human MDA-MB-231 cells assessed as cell viability after 3 to 4 days.
A short description of data set [6]: Binding affinity to MLXBIR3SG domain by fluorescence polarization competitive assay. Background: Polarisation of emitted light reports the rotation of a fluorescent probe.
The nature of data set [7]: Cmax in mouse at 25 mg/kg, po. The arrangement: dose 25 mg/kg, route oral. The note with it: in vivo. The data set is classed as ADME, organism-based.
The next data set deals with Mus musculus. Kind of data set: Toxicity in mouse bearing human MDA-MB-231 cells assessed as change in body weight at 50 mg/kg/day, po. Type of data set: organism-based. The arrangement: route oral. The note with it: in vivo. A digest of the protocol: (§1)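 Female 8-week-old C.B-17 SCID.bg mice inoculated subcutaneously in the upper right flank with 1 × 10⁷ GFP-expressing MDA-MB-231-X1.1 cells. Once-daily oral gavage of vehicle or compound at 50 (mg/kg)/day began at tumors of ~200 mm³ (~1.5 weeks after inoculation), n = 14 per group. Caliper tumor volume V = 0.5ab². Progression defined as a 6-fold volume increase from day 0; body weight monitored.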

The nature of data set [8]: Half life in mouse at 25 mg/kg, po. The data set is classed as ADME, organism-based. The conditions noted are these: in vivo. Further details: dose 25 mg/kg, route oral.
Data set [9] concerns MDA-MB-231. Kind of data set: Antitumor activity against human MDA-MB-231 cells xenografted in mouse assessed as increase in median time for tumor progression at 50 mg/kg/day, po. Type of data set: functional, organism-based. A digest of the protocol:
as §1
On the technique in general: A xenograft is tissue or cells of one species grown in another, often human tumour cells in immunodeficient mice.

For data set [10], the system named is MDA-MB-231. Kind of data set: Induction of cIAP1 degradation in human MDA-MB-231 cells after 1 hr by Western blot. Type of data set: functional, cell-based. The method in brief: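 MDA-MB-231 cells treated 1 h with a range of compound concentrations. Western blot probed with goat anti-c-IAP1, with mouse monoclonal anti-β-tubulin as loading control.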
For orientation: Immunoblotting shows a protein as a band on a membrane.

Data set [11] in a line: AUC in mouse at 25 mg/kg, po. Type of data set: ADME, organism-based. The arrangement: dose 25 mg/kg, route oral. The conditions noted are these: plasma.

Calls of active or inactive are those of the source. Where only a bound is given, the exact number is not on record here.

What is called EC50 is the midpoint of the concentration-response curve. Usually Ki stands for a measure of affinity in units of concentration, obtained from inhibition or displacement. By Cmax is commonly meant the highest concentration seen after dosing. In general, half-life refers to the time in which the quantity being followed falls by half. Low values mean fast loss, high ones slow loss. Usually AUC stands for the area under the concentration-time curve, a measure of exposure. Higher therefore signals high exposure.

`CN[C@@H](C)C(=O)N[C@H](C(=O)N1CC[C@H]2CC[C@H](NC(=O)c3ccc(C)c4ccccc34)[C@H]21)C(C)(C)C`: the EC50 in the data set on HMEC [1] was greater than 10000 nM; in the data set on HMEC [2] it was greater than 10000 nM; in the data set on BT-549, 1450 nM; in the data set with MDA-MB-231 [4], 1580 nM; with MDA-MB-231 [5], 3120 nM. Moreover, the figures for the Ki in data set [3] and in data set [6] were 190 nM and 63 nM, respectively.
For `CN[C@@H](C)C(=O)N[C@H](C(=O)N1CC[C@H]2CC[C@H](NC(=O)c3csc4ccccc34)[C@H]21)C(C)(C)C`, the Ki in [3] was 160 nM; in [6], 110 nM.
As to `CN[C@@H](C)C(=O)N[C@H](C(=O)N1CCC[C@H]1CNC(=O)c1cccc2ccccc12)C(C)(C)C`, the figures for the inhibition constant (Ki) in [3] and in data set [6] were 1600 nM and 780 nM, respectively.
For the compound `CN[C@@H](C)C(=O)N[C@H](C(=O)N1CC[C@H]2CC[C@H](NC(=O)c3ccc4ccccc4c3)[C@H]21)C(C)(C)C`, the EC50 with HMEC [1] was greater than 10000 nM; in the data set on HMEC [2], greater than 10000 nM; with BT-549, 190 nM; in the data set with MDA-MB-231 [4] it was 1320 nM; in the data set on MDA-MB-231 [5], 3290 nM.
Regarding `CN[C@@H](C)C(=O)N[C@H](C(=O)N1CC[C@H]2CC[C@H](NC(=O)c3cccc4ccccc34)[C@H]21)C(C)(C)C`, in data set [7], the Cmax was found to be 3.6 µM. Besides, the Activity result in the data set on Mus musculus is on record as “Non-toxic”. The compound further gave a half-life in [8] of 1.3 h. Further, the result in the data set on MDA-MB-231 [9] and with MDA-MB-231 [10] was Active. Further, the EC50 was greater than 10000 nM in the data set with HMEC [1]; greater than 10000 nM in the data set with HMEC [2]; 470 nM with BT-549; 490 nM in the data set with MDA-MB-231 [4]; 980 nM in the data set with MDA-MB-231 [5]. This compound also returned an exposure (AUC) in data set [11] of 5 µM·h.
Regarding `CN[C@@H](C)C(=O)N[C@H](C(=O)N1CC[C@H]2CC[C@H](NC(=O)C3COc4ccccc43)[C@H]21)C(C)(C)C` (some centres undefined), the Ki in data set [3] came out at 1300 nM; in [6], 1500 nM.
In the case of `CN[C@@H](C)C(=O)N[C@H](C(=O)N1CC[C@H]2CC[C@H](NC(=O)c3ccc(F)c4ccccc34)[C@H]21)C(C)(C)C`, the EC50 was greater than 10000 nM in the data set with HMEC [1]; greater than 10000 nM with HMEC [2]; 4070 nM in the data set on BT-549; 4450 nM in the data set on MDA-MB-231 [4]; 10200 nM with MDA-MB-231 [5].
On to `CN[C@@H](C)C(=O)N[C@H](C(=O)N1CC[C@H]2CC[C@H](NC(=O)c3c(OC)ccc4ccccc34)[C@H]21)C(C)(C)C`, for which the Ki in [3] and in data set [6] was 110 nM throughout.
On to `CN[C@@H](C)C(=O)N[C@H](C(=O)N1CCC[C@H]1CNC(=O)C(c1ccccc1)c1ccccc1)C(C)(C)C`, for which the inhibition constant Ki in data set [3] turned out to be 3000 nM; in data set [6], 290 nM.
For the compound `CN[C@@H](C)C(=O)N[C@H](C(=O)N1CC[C@H]2CC[C@H](NC(=O)c3ccc4[nH]nnc4c3)[C@H]21)C(C)(C)C`, the inhibition constant Ki in data set [3] worked out at 1500 nM; in data set [6], 260 nM.
Compound `CN[C@@H](C)C(=O)N[C@H](C(=O)N1CC[C@H]2CC[C@H](NC(=O)C(c3ccccc3)c3ccccc3)[C@H]21)C(C)(C)C` came in with a Cmax in data set [7] of 5 µM. Moreover, the half-life in data set [8] was 1.5 h. The EC50 in the data set on HMEC [1] was greater than 10000 nM; in the data set with HMEC [2], greater than 10000 nM; in the data set on BT-549 it was 1810 nM; in the data set on MDA-MB-231 [4] it was 3590 nM; with MDA-MB-231 [5], 9640 nM. This compound yielded an exposure (AUC) in data set [11] of 16 µM·h.
Regarding `CN[C@@H](C)C(=O)N[C@H](C(=O)N1CC[C@H]2CC[C@H](NC(=O)c3coc4ccccc34)[C@H]21)C(C)(C)C`, the values for the Ki in data set [3] and in data set [6] were 640 nM and 440 nM, respectively.
As to `CN[C@@H](C)C(=O)N[C@H](C(=O)N1CC[C@H]2CC[C@H](NC(=O)c3ccc4c(c3)OCO4)[C@H]21)C(C)(C)C`, the values for the Ki in [3] and in data set [6] were 1800 nM and 1300 nM, respectively.
The like results for `CN[C@@H](C)C(=O)N[C@H](C(=O)N1CC[C@H]2CC[C@H](NC(=O)N3CCc4ccccc43)[C@H]21)C(C)(C)C` were, in that order, 1500 nM and 1900 nM.

The values are drawn from ChEMBL document CHEMBL1152772, “Orally bioavailable antagonists of inhibitor of apoptosis proteins based on an azabicyclooctane scaffold” (J Med Chem, 2009).
